Hits are enriched below; roughly 2.7% of the tested compounds scored in any of these assays.
ASAP1 inh – inhibitors of human ASAP1 ArfGAP activity, primary screen, biochemical, fluorescence polarization; ASAP1-stimulated ARF1 GTP hydrolysis, GDP FP detection; inhibition, % at 16.5 µM; 0.19% of 360,000 active; in the data active = inhibition above about 25%;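 note: 0% = vehicle with enzyme and substrate and 100% = no enzyme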
PAFAH2 FP inh – PAFAH2 enzyme inhibitors, primary screen, biochemical, fluorescence polarization, human; inhibition, % at 3.39 µM; 0.99% of 340,000 active; recombinant PAFAH2, FP-rhodamine activity probe; Platelet-activating factor acetylhydrolase 2, cytoplasmic (Homo sapiens), Q99487; AID 492956, 2010;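 active = inhibition above the mean over all tested compounds plus 3 SD, cut at about 30% in these data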;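 note: inhibitors block probe labeling of enzyme so polarization drops; 0% = enzyme with DMSO and 100% = wells lacking PAFAH2 protein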
PAFAH1B2 inh – PAFAH1B2 enzyme inhibitors, primary screen, biochemical, fluorescence polarization, human; Platelet-activating factor acetylhydrolase IB subunit alpha2 (Homo sapiens), P68402; recombinant PAFAH1B2, FP-rhodamine activity probe; inhibition, % at 3.39 µM; 1.2% of 340,000 active; AID 492953, 2010;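 active = inhibition above the mean of all tested compounds plus 3 SD, cut at about 24% in these data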;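 note: 0% = enzyme with DMSO and 100% = wells lacking PAFAH1B2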
pPAFAH FP inh – pPAFAH enzyme inhibitors, primary screen, biochemical, fluorescence polarization, human | Platelet-activating factor acetylhydrolase (Homo sapiens), Q13093 | recombinant pPAFAH, FP-rhodamine probe fluorescence polarization | inhibition, % at 3.39 µM | 1.5% of 330,000 active | AID 463082, 2010;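 active = inhibition above the mean inhibition across the screen plus 3 SD, cut at about 25% in these data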;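 note: inhibitors block binding of the rhodamine activity-based probe so polarization drops; 0% = enzyme with DMSO and 100% = wells lacking pPAFAH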
Target sequence (Q13093 whole entry, looked up): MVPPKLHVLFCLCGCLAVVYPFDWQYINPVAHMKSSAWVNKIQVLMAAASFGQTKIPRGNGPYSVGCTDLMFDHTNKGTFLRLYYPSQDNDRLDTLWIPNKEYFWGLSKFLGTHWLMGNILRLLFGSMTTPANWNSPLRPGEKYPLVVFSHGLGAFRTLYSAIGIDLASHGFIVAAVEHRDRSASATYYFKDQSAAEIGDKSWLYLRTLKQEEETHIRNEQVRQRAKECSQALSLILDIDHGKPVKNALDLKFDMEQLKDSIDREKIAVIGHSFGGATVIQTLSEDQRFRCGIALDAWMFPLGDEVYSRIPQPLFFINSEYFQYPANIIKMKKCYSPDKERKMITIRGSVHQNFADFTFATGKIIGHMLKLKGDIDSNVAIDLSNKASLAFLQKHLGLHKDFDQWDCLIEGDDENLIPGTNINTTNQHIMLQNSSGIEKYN
ARFGAP1 inhibitor – inhibitors of rat ARFGAP1 GAP activity, primary screen, biochemical, fluorescence polarization, GDP tracer. ADP-ribosylation factor GTPase-activating protein 1 (Rattus norvegicus), Q62848. Arfgap1-stimulated ARF1 GTP hydrolysis, GDP FP detection. inhibition, % at 16.5 µM. 0.26% of 360,000 active. AID 651572, 2012;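 active = inhibition above a per-plate limit, mean inhibition of low control wells plus 3 SD, cut at about 25% in these data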;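 note: 0% = DMSO wells with enzyme and 100% = wells lacking Arfgap1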
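Material – truncated rat Arfgap1 GAP domain · Buffer or medium – HEPES-based buffer, pH 7.5 · Reagent – human ARF1(Δ1-17)-GTP substrate · Dosing – 16.5 µM single point, 1.26% DMSO · Schedule – GTP hydrolysis reaction 2 h at 25 °C · Technique – GDP detection by fluorescence polarization · Benchmarks – No-Arfgap1 wells (100%) versus DMSO full-reaction wells (0%) · Repeats – single replicate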
PAFAH1B3 inh – PAFAH1B3 enzyme inhibitors, primary screen, biochemical, fluorescence polarization, human. recombinant PAFAH1B3, FP-rhodamine probe. 0.28% of 340,000 active. inhibition, % at 3.39 µM;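 active = inhibition above the screen-wide average of all tested compounds plus 3 SD, cut at about 25% in these data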;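 note: 0% = enzyme with DMSO only and 100% = wells lacking PAFAH1B3 protein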
Target sequence (Q15102 whole entry, looked up): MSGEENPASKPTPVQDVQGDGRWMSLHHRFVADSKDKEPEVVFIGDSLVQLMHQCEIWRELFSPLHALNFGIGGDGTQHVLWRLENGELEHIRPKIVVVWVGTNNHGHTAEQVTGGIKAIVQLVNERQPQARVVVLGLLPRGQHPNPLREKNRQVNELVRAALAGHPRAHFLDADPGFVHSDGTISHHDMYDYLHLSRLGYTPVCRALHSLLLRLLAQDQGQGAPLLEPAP
PAFAH2 FP conf – PAFAH2 enzyme inhibitors, confirmation, biochemical, fluorescence polarization, human. shares compounds with PAFAH2 FP inh. recombinant PAFAH2, FP-rhodamine activity probe. inhibition, % at 3.39 µM. 65% of 2,300 active;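 active = mean inhibition over three repeats above a set limit taken from the earlier primary screen, cut at about 30% in these data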;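 note: inhibitor blocks binding of rhodamine activity probe so polarization falls; 0% = enzyme with DMSO and 100% = wells lacking PAFAH2 protein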
* marks the source's active call; other numbers are inactive results; . = not tested or not shown.

SMILES	ASAP1 inh	PAFAH2 FP inh	PAFAH1B2 inh	pPAFAH FP inh	ARFGAP1 inhibitor	PAFAH1B3 inh	PAFAH2 FP conf
Cc1ccc(S(=O)(=O)NCc2ccc(C(=O)N3CCN(c4ccccn4)CC3)cc2)cc1	8.6	0.4	-5.3	9.0	0.9	-5.8	.
NC(=O)COC(=O)c1ccccc1SCC(=O)NC1CCCCCCC1	-4.6	38.5*	7.2	5.7	-2.8	-3.9	37.4*
C1CCC(c2nn3c(-c4n[nH]c5c4CCC5)nnc3s2)CC1	0.0	9.7	-1.4	9.5	5.6	-0.5	.
CC(=O)N1CCN(c2nc3ccc([N+](=O)[O-])cc3s2)CC1	4.2	2.3	-1.1	-1.6	3.5	-4.0	.
CN(C)C(=O)c1ccc(NC(=O)c2cc(-c3ccco3)nc3ccccc23)cc1	-8.8	7.6	8.1	.	-3.2	13.1	.
OCCN1CN(c2ccccc2)C(=S)N(c2ccccc2)C1	9.8	.	.	.	17.5	.	.
CCOC(=O)c1c(-c2ccccc2)oc2ccc(OCC(=O)NNC(=O)CCCC(=O)O)cc12	-9.0	40.6*	17.1	.	-2.5	23.2	3.3
CCCCONc1ncnc2nonc12	-3.9	-2.5	0.3	-3.9	4.5	1.3	.
CCCCCCCCCCC[C@@H](C[C@@H]1OC(=O)[C@H]1CCCCCC)OC(=O)[C@H](CC(C)C)NC=O	3.3	79.8*	9.5	93.0*	2.8	2.7	79.3*
CC(=O)c1ccc(NC(=O)COC(=O)/C=C/c2cccs2)cc1	8.7	57.0*	9.2	-6.7	-14.2	5.0	46.1*
Brc1ccc(N2O[C@H]3C=C[C@@H]2C3)nc1	2.9	.	.	.	-3.2	.	.
CCCCCCCn1c2c(c(=N)c3ccccc31)CCC2	-8.2	1.4	4.4	1.6	-1.0	-1.7	.
CSc1ccc(C(O)c2ncc(-c3ccccc3Cl)[nH]2)cc1 (stereo not drawn)	-1.4	.	.	.	4.6	.	.
COc1cccc(CNC(=O)[C@H]2CCCN2C(=O)[C@H]2CCCN2C(=O)c2cccs2)c1	-1.7	.	.	.	6.0	.	.
Cc1cc(C)cc(NC(=O)CCC(=O)N2CCSc3ccccc32)c1	0.0	-0.5	5.8	12.2	-3.2	1.5	.
Cc1ccc(C(=O)OCC(=O)Nc2ncc(Cl)cc2Cl)cc1NC(=O)c1ccco1	-7.6	42.2*	0.5	9.8	23.4	8.7	41.3*
Cc1ccc(C(=O)OCC(=O)Nc2cc(F)ccc2F)cc1NC(=O)c1ccco1	1.3	77.7*	2.0	-1.1	6.5	-2.4	70.3*
CN(C)c1ccc(NC(=O)COC(=O)c2ccc3c(c2)OCO3)cc1	-5.6	31.9*	-2.1	10.6	0.9	-1.3	26.6
O=[N+]([O-])c1cc(C(F)(F)F)ccc1NCCCCNS(=O)(=O)c1ccc2ccccc2c1	8.7	-13.0	14.7	-5.8	-8.9	7.3	.
O=C(COC(=O)c1ccc(O)cc1)Nc1ccccc1[N+](=O)[O-]	-8.8	68.9*	0.1	0.2	6.8	6.4	67.5*
O=c1cc(-c2ccccc2)nc2cc(-c3ccc(Br)cc3)[nH]n12	-22.4	3.4	8.1	3.1	0.4	17.8	.
O=C(O)/C(=C\c1ccccc1OC(F)F)c1ccc(-c2ccccc2)cc1	-6.8	49.1*	-4.3	13.2	-10.2	2.6	40.1*
CN(C)S(=O)(=O)N(CC(=O)N(Cc1ccccc1)Cc1ccccc1)c1ccccc1	3.6	37.9*	-2.1	4.8	3.9	-1.6	23.9
COc1ccc(C2=CC3=C(Br)C(=O)C(C)(OC(=O)c4ccco4)C(=O)C3=CO2)cc1 (stereo not drawn)	.	20.3	9.9	22.9	.	7.2	.
COCCCNC(=O)C[C@H]1C[C@@]2(C(=O)OC)C(=C[C@H](COCc3ccccc3)O[C@@H]2C)N(Cc2ccc3c(c2)OCO3)C1=O	-8.2	.	.	.	3.4	.	.
SMILES	ASAP1 inh	PAFAH2 FP inh	PAFAH1B2 inh	pPAFAH FP inh	ARFGAP1 inhibitor	PAFAH1B3 inh	PAFAH2 FP conf
O=C(COC(=O)c1ccco1)NCC1CCCCC1	-4.3	80.3*	7.4	.	3.3	4.9	60.2*
Cc1ccn(C(=O)c2ccc(NC(=O)C3CC3)cc2)n1	-22.9	62.5*	-0.6	-0.2	6.5	2.6	52.5*
COCCN1Cc2cc(C(=O)OC)c3c(c2C1=O)c1cc(F)ccc1n3S(=O)(=O)c1ccc(C)cc1	6.8	.	.	.	-3.9	.	.
O=C(COC(=O)C1=COCCO1)Nc1ccc(Br)cc1Br	-4.0	57.9*	-0.5	9.1	7.0	4.4	45.7*
CCc1cc2c(=O)oc(-c3ccc(Br)cc3)nc2s1	-8.1	78.4*	-2.2	.	-4.8	0.5	67.2*
COc1ccc(Cl)cc1NC(=O)CSc1sc2c(O)cc(=O)[nH]c2c1C#N	2.6	-9.4	-0.4	19.9	-0.3	4.2	.
CC(=O)Nc1ccc(C(=O)OCC(=O)NCCC2=CCCCC2)cc1	-8.0	66.1*	-2.5	.	-9.3	6.5	60.8*
Cc1cc2c(cc(C(=O)N3CCC(C(=O)NC4CCCC4)CC3)n2Cc2c(F)cccc2Cl)o1	-0.8	63.8*	3.7	-0.6	-0.7	-1.9	49.4*
O=C(COC(=O)c1ccccc1F)NC1CCCC1	-11.8	64.0*	3.5	15.8	-14.8	4.4	59.5*
COc1ccc(C2CC(c3ccccc3)=NN2C(=O)COC(=O)c2cc(S(=O)(=O)N3CCOCC3)ccc2Cl)cc1 (stereo not drawn)	2.0	30.8*	-7.7	-2.0	8.9	-15.1	23.4
CCOC(=O)C1=C(C)N=c2s/c(=C\c3ccc(OCC(=O)O)cc3)c(=O)n2C1c1ccccc1OC (stereo not drawn)	1.2	11.7	-3.0	2.7	3.7	-7.0	.
CC1=C(C(=O)N(C(C)C)C(C)C)CC(CC(=O)NC(c2ccccc2)c2ccccc2)C(=O)N1Cc1ccc(F)cc1 (stereo not drawn)	6.1	.	.	.	5.0	.	.
CCOc1ccc(C(=O)Nc2cccc(-c3ccc(N4CCOCC4)nn3)c2)cc1OCC	17.6	6.4	0.2	6.2	17.5	0.1	.
NC(=O)NN=C1CCC(O)CC1CC(=O)O (stereo not drawn)	4.6	.	.	.	-3.9	.	.
O=C(NC1CCCCC1)C(c1cc2c(cc1[N+](=O)[O-])OCO2)N1CCCCC1 (stereo not drawn)	.	.	.	10.2	.	.	.
Cc1cc(C(=O)OCC(=O)NC2CCC(C)CC2)c(C)o1 (stereo not drawn)	-1.1	71.5*	3.5	2.2	-6.1	4.3	68.9*

From PubChem
